Compounds with a hit are over-represented: about 1.9% of the library has one in this group of screens.
Scp1 inh – inhibitors of human Scp-1 phosphatase | actives 0.88% (n = 340,000) | Recombinant Scp1, phosphopeptide, malachite green phosphate absorbance | AID 493091 | Q9GZU7 | inhibition, % at 20 µM;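 active = inhibition above about 50% at 20 µM, limit read from the data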;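 note: plate controls were DMSO wells with enzyme for no effect and wells lacking enzyme for full effect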
Target sequence (Q9GZU7 76-261 limits assumed): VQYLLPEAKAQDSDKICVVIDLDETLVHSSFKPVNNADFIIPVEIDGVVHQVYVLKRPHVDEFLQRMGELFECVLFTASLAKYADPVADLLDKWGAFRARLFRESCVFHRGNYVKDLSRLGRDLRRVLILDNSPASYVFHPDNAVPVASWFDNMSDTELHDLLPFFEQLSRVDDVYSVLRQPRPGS
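Test system: SCP-1 phosphatase catalytic domain, residues 76-261; measured by: colorimetric phosphate reagent with accelerator and stabiliser, absorbance at 630 nm; timing: enzyme reaction 45 min at room temperature, colour 5 min, stabilisation 30 min; also added: Phosphorylated 17-residue peptide substrate; compound dosing: one concentration, 20 µM, with 1.0% DMSO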
DNMT1 block – inhibitors of human DNMT1 | inhibition (reported as % activation of signal), % at 10 µM | DNMT1 molecular beacon, Hinp1I cleavage, fluorescence | actives 0.83% (n = 360,000) | P26358; in the data active = inhibition above about 50%
SUMO HTRF inh – SUMOylation inhibition; P63279; HTRF SUMOylation assay, SAE1/SAE2 + UBC9, in vitro; inhibition, % at 35 µM; actives 0.36% (n = 290,000); in the data active = inhibition above about 50%, passing the limit was not always enough
Target sequence (P63279 whole entry, looked up): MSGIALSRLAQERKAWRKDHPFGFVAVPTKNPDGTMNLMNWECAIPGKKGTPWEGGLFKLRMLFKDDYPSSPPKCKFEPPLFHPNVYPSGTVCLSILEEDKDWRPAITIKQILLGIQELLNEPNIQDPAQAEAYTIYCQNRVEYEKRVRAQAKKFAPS
LMPTP block – blocks human LMPTP phosphatase | P24666 | recombinant LMPTP-A, OMFP fluorogenic substrate, fluorescence intensity | inhibition, % at 20 µM | actives 0.22% (n = 360,000) | AID 651560;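 active = compounds that cut the enzyme signal by at least half of the control window in the single-dose screen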;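 note: plate controls were DMSO wells with enzyme plus substrate for no effect and substrate without enzyme for full effect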
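Test system: LMPTP-A, protein tyrosine phosphatase of low molecular weight; Input: 0.625 nM enzyme; Incubation: 50 min dark incubation at room temperature; Signal: endpoint fluorescence intensity from OMFP dephosphorylation; Read-out basis: % inhibition versus control wells.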
SUMO1-SIM PPI – modulators of human SUMO1-mediated protein-protein interactions; P63165; SUMO1 binding to a labelled peptide, TR-FRET, 1 h; inhibition, % at 20 µM; actives 0.33% (n = 360,000); in the data active = inhibition above about 37%
Target sequence (P63165 whole entry, looked up): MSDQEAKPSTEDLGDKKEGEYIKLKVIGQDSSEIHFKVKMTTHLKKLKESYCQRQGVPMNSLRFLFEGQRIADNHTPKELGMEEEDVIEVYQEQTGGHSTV
STEP block – blocks human striatal-enriched tyrosine phosphatase | P54829 | recombinant STEP, OMFP fluorogenic substrate, fluorescence | inhibition, % at 20 µM | actives 0.25% (n = 360,000);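 active = inhibition at 20 µM, scaled per plate between control wells, above about 37%, limit read from the data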;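 note: 0% = DMSO with enzyme and substrate and 100% = substrate only without enzyme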
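Also added – OMFP at 25 µM · Test system – STEP tyrosine phosphatase · Technique – FITC-channel fluorescence of OMFP product · Schedule – 20 min at room temperature, dark · Evaluation – control-normalized % inhibition with plate pattern correction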
Scp-1 conf – confirmation of human Scp-1 phosphatase inhibitors; shares compounds with Scp1 inh; recombinant SCP-1 catalytic domain, phosphate release, malachite green absorbance; inhibition, % at 20 µM; actives 61% (n = 2,500); AID 540281;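 note: plate controls were DMSO with enzyme for no effect and buffer wells lacking enzyme for full effect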
MG interference – counter-screen for Scp-1 inhibitors: colorimetric interference; 2,500 tested, under 10 active; apparent inhibition (interference), % at 20 µM; Colorimetric interference counterscreen, malachite green absorbance 630 nm; shares compounds with Scp1 inh;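 note: compounds added after enzyme reaction finished so only phosphate colour detection is probed; plate controls were DMSO wells with completed Scp-1 reaction for no effect and substrate wells lacking enzyme for full effect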
Scp-1 Tm shift – binds human Scp-1, shifting its melting temperature; thermal shift relative to vanadate control, % at 40 µM; shares compounds with Scp1 inh; Recombinant SCP1, Sypro Orange thermal shift Tm; actives 25% (n = 1,500);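 active = substances whose mean melting-temperature shift, as a percentage of the reference inhibitor's shift, reaches about 5.3%, limit read from the data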;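 note: 0% = Tm of DMSO wells and 100% = Tm with sodium orthovanadate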
DNMT1 confirm – DNMT1 inhibition confirmation, single concentration; shares compounds with DNMT1 block; actives 8% (n = 2,300); DNMT1 molecular beacon HinP1I cleavage, fluorescence; AID 602385; inhibition, % at 10 µM;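 active = average inhibition of at least 30% in the single-concentration confirmation test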
Beacon interf – shows spectral interference in the DNMT1 beacon assay; shares compounds with DNMT1 block; DNMT1 molecular beacon spectral interference counterscreen, fluorescence 485/520; activation (fluorescence interference), % at 10 µM; actives 1% (n = 2,300);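 active = activation of at least 30% at 10 µM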;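 note: DNMT1 catalytic domain with a HinP1I cleavage step and a FAM/dabcyl DNA beacon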
Numbers without * were called inactive; . = no result shown.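 Rule for the calls, unless noted: active = inhibition of at least 30% at 20 µM; inactive = the rest.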

SMILES | Scp1 inh | DNMT1 block | SUMO HTRF inh | LMPTP block | SUMO1-SIM PPI | STEP block | Scp-1 conf | MG interference | Scp-1 Tm shift | others
CC1=C(c2ccccc2)[N+](=O)C2(CCCC2)N1[O-] | 4 | -1 | 10 | -2 | 0 | -3 | . | . | .
CCc1ccc2c(c1)C(=O)CCC2 | -8 | -1 | . | -2 | 2 | 0 | . | . | .
Cc1cccc(-c2noc(CCCC(=O)NC3CCCCC3)n2)c1 | -10 | -1 | -10 | 1 | 0 | -2 | . | . | .
O=C(CSc1ccsc1[N+](=O)[O-])Nc1cc(F)ccc1F | 72* | 70* | 16 | 21 | 0 | 5 | 66* | -16 | 8.1* | DNMT1 confirm=19;Beacon interf=0
O=C(Cn1c(=O)n(Cc2ccco2)c(=O)c2c3c(sc21)CCCCC3)Nc1ccccc1 | 74* | 93* | 23 | 21 | 14 | 5 | 44* | -29 | 7.9* | DNMT1 confirm=13;Beacon interf=2
Cc1cccc(N2CCN(S(=O)(=O)c3ccc4c(c3)C(C)(C)C(=O)N4C)CC2)c1C | 85* | 76* | -3 | 6 | 1 | 6 | 69* | -7 | -2 | DNMT1 confirm=7;Beacon interf=1
Cc1ccc(NC(=O)CN(C)C(=O)/C=C/c2cccs2)cc1 | -6 | 1 | 5 | -1 | -13 | 1 | . | . | .
O=C(O)c1cccc(-n2cccc2/C=C2/SC(=O)N(CC(=O)N3CCCC3)C2=O)c1 | 67* | 70* | -8 | 1 | -1 | 23 | 54* | -20 | -8 | DNMT1 confirm=2;Beacon interf=4
COC(=O)C1=C(C(=O)OC)[C@@H]2Nc3ccccc3[C@@]23C[C@@H](C(=O)OC)N=C3N1 | -4 | 12 | 8 | 0 | 6 | -1 | . | . | .
O=C(O)C1Cc2ccccc2CN1C(=O)COc1ccc(Cl)cc1Cl (stereo not drawn) | 30 | 6 | 14 | -2 | 12 | 1 | . | . | .
O=C(/C=C/c1ccco1)Nc1ccccn1 | 27 | -2 | 45 | -1 | -13 | 0 | . | . | .
COc1cccc(C2c3c(-c4cc(Cl)c(C)cc4O)n[nH]c3C(=O)N2Cc2cccnc2)c1 (stereo not drawn) | 3 | 98* | -12 | 8 | 2 | 1 | . | . | . | DNMT1 confirm=2;Beacon interf=4
CC(=O)c1c(C)oc(C)c1CSCc1ccc(C(=O)O)o1 | 65* | 78* | 10 | 19 | 8 | 11 | 56* | -15 | -2 | DNMT1 confirm=6;Beacon interf=3
COc1cccc2c1C(=O)c1c(O)c3c(c(O)c1C2=O)C[C@@](O)(C(C)=O)C[C@@H]3O[C@H]1C[C@H](N)[C@H](O)[C@H](C)O1 | -11 | -164 | 33 | 11 | -72 | -46 | . | . | .
O=C(O)c1cccc(-n2cccc2/C=C2\SC(=O)N(Cc3ccccc3F)C2=O)c1 | 93* | 91* | -6 | 8 | -5 | 11 | 81* | -24 | -6 | DNMT1 confirm=6;Beacon interf=0
COc1ccc(Cn2cc(Cn3c4ccccc4c(=O)n3C(C)C)nn2)cc1 | . | 8 | . | -2 | 0 | 0 | . | . | .
Fc1ccccc1COc1ccc(Br)cc1CNCC1CCCO1 (stereo not drawn) | 1 | 6 | 1 | 1 | 3 | -4 | . | . | .
Nc1nc(SCc2ccc(Cl)cc2Cl)nc2nc3c(cc12)CCCC3 | 97* | 90* | 11 | 27 | 2 | 10 | 76* | 6 | 4 | DNMT1 confirm=0;Beacon interf=-1
CN(C)c1ccc(C(=O)c2ccc(O)cc2O)cc1 | -14 | -5 | 12 | 1 | -5 | 0 | . | . | .

Compound activity (PubChem)
